In paper PMC11223199 (ACS Omega, 2024):

What was measured:
DeHa4 = experiment: fluoride ion probe, Lineweaver-Burk; type: biochemical, Delftia acidovorans; conditions: pH 7, PBS, 37 °C, 28 h
In short: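 Cobalt-affinity-purified enzyme from E. coli BL21 DE3 (pET15b), 250 μg in 0.5 mL with MFA (0.4–3 mM) or DFA (10–120 mM), 28 h, 250 rpm. Samples diluted in low-level TISAB and water, then read by fluoride electrode against NaF calibration (0–20 μM, second-order polynomial fit). Product equals fluoride for MFA and half of fluoride for DFA. Velocity is product per hour. 4–6 independent runs.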

DeHa2 = target: T1, DeHa2 (Delftia acidovorans, UniProt Q7DI63); experiment: fluoride ion probe, Lineweaver-Burk; type: biochemical; conditions: pH 7, PBS, 37 °C, 28 h
T1 sequence (Q7DI63 1-224): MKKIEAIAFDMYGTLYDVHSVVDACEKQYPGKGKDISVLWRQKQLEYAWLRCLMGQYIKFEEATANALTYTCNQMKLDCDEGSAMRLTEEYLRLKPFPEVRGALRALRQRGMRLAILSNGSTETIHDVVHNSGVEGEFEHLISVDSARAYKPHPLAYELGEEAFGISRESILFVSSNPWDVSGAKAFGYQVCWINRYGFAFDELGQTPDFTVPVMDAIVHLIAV

| SMILES | Km (DeHa4) [mM] | Km (DeHa2) [mM] |
| --- | --- | --- |
| O=C(O)C(F)F [DFA, difluoroacetate] | 39 ± 2.36 |  |
| O=C(O)CF [MFA, monofluoroacetate] | 2.19 ± 0.37 | 5.47 ± 1.54 |
